Reference: ChEMBL document CHEMBL1938284, “Synthesis and biological activity of novel organoselenium derivatives targeting multiple kinases and capable of inhibiting cancer progression to metastases” (Eur J Med Chem, 2012)
Calls of active or inactive are those of the source. The rule behind the calls is not given here.

Assays:
[1] = biological target: Insulin-like growth factor 1 receptor (Homo sapiens) (UniProt P08069); test: Inhibition of IGF1R at 1 uM
[2] = biological target: Fibroblast growth factor receptor 1 (Homo sapiens) (UniProt P11362); test: Inhibition of FGFR1 at 1 uM
[3] = biological target: Receptor-type tyrosine-protein kinase FLT3 (Homo sapiens) (UniProt P36888); test: Inhibition of FLT3 at 1 uM
[4] = biological target: Serine/threonine-protein kinase PAK 1 (Homo sapiens) (UniProt Q13153); test: Inhibition of PAK1 at 1 uM
[5] = biological target: Proto-oncogene tyrosine-protein kinase Src (Homo sapiens) (UniProt P12931); test: Inhibition of SRC at 1 uM
[6] = biological target: Vascular endothelial growth factor receptor 2 (Homo sapiens) (UniProt P35968); test: Inhibition of VEGFR2 at 1 uM
[7] = biological target: RAC-alpha serine/threonine-protein kinase (Homo sapiens, UniProt P31749); test: Inhibition of AKT-1
[8] = biological target: T1, Focal adhesion kinase 1 (Homo sapiens, UniProt Q05397); test: Inhibition of human recombinant full-length FAK using ATP and Poly Glu:Tyr as substrate after 4 hrs by luminescence analysis
Summary of the method: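 Human recombinant full-length FAK incubated 4 h at room temperature in kinase buffer with ATP and Poly Glu:Tyr substrate, with or without compound at various concentrations.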

[9] = biological target: Protein kinase C alpha type (Homo sapiens, UniProt P17252); test: Inhibition of PKCalpha
[10] = tested on: MDA-MB-231; test: Antiangiogenic activity in human MDA231 cells assessed as inhibition of cell migration at 10 uM after 12 to 24 hrs by wound healing migration assay; assay type: functional, cell-based
Summary of the method: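 MDA-231 cells grown on coverslips for 24 h, wounded by scraping with a micropipette tip, washed, then kept in fresh medium at 37 °C with compound at 10 μM final or DMSO. Photographed at 12 and 24 h. Remaining wound area measured. DMSO set to 0% inhibition. Mean ± SD of five independent experiments.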

[11] = tested on: MDA-MB-231; test: Antiinvasive activity in human MDA231 cells at 10 uM after 48 hrs by Matrigel matrix assay; assay type: functional
Summary of the method: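 Serum-starved MDA-231 cells (30,000) placed with or without compound (10 μM) in the upper compartment of 8-µm Matrigel-coated Boyden chambers. Lower compartment held DMEM 0.2% BSA with 10% serum. Invasion ran 48 h, then invaded cells were fixed, stained and counted under a 40× objective. DMSO normalized to 0% inhibition. Mean ± SD, five experiments.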

[12] = tested on: MDA-MB-231; test: Antitumor activity against human MDA231 cells xenografted in SCID mouse assessed as tumor growth inhibition at 60 mg/kg, ip administered 3 times a week for a total of 9 doses measured on day 40; assay type: functional, organism-based; parameters: dose 60 mg/kg
Summary of the method: (§1)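 Female SCID mice, 6 per group, given 1.5 million MDA-231-M2 cells into the mammary fat pad. Once tumours were palpable, vehicle or compound was given at 60 mg/kg IP 3 times weekly for 9 injections. Mice sacrificed on day 40. Lungs fixed in 10% Bouin's and surface metastases counted by stereomicroscope. Primary tumour volume also recorded. Groups compared to vehicle by unpaired Student t test.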

[13] = tested on: Mus musculus; test: Toxicity in SCID mouse xenografted with human MDA231 cells assessed as body weight loss at 60 mg/kg, ip administered 3 times a week for a total of 9 doses; assay type: organism-based; parameters: dose 60 mg/kg, route intraperitoneal; settings: in vivo
[14] = tested on: Mus musculus; test: Apparent toxicity in SCID mouse xenografted with human MDA231 cells at 60 mg/kg, ip administered 3 times a week for a total of 9 doses; assay type: organism-based; parameters: dose 60 mg/kg, route intraperitoneal; settings: in vivo
[15] = tested on: Cancer cell lines; test: Antitumor activity against human MDA231 cells xenografted in SCID mouse assessed as inhibition of lung metastases of cancer cells at 60 mg/kg, ip administered 3 times a week for a total of 9 doses measured on day 40 by stereomicroscopic analysis; assay type: functional, organism-based; parameters: dose 60 mg/kg; summary of the method: as §1
[16] = biological target: T1, Focal adhesion kinase 1; test: Inhibition of FAK phosphorylation in EGF-stimulated human MDA231 cells using [gamma32P]ATP as substrate at 50 uM after 2 hrs by scintillation counting; assay type: cell-based
Summary of the method: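 MDA231 cells serum-starved overnight, treated with compound for 2 h, then stimulated with 20 ng/mL EGF for 30 min. Lysates immunoprecipitated with polyclonal anti-FAK. The immunocomplex was assayed in Hepes/MgCl2/MnCl2 buffer with 3 μCi/nmol [γ-32P]-ATP. Reactions stopped by boiling in SDS sample buffer. Bands excised after SDS-PAGE and counted by scintillation. Figure legend gives N = 4.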

[17] = tested on: MDA-MB-231; test: Cytotoxicity against human MDA231 cells at 50 uM; assay type: functional, cell-based

Chain of Serine/threonine-protein kinase PAK 1 (Homo sapiens) (Q13153 whole entry): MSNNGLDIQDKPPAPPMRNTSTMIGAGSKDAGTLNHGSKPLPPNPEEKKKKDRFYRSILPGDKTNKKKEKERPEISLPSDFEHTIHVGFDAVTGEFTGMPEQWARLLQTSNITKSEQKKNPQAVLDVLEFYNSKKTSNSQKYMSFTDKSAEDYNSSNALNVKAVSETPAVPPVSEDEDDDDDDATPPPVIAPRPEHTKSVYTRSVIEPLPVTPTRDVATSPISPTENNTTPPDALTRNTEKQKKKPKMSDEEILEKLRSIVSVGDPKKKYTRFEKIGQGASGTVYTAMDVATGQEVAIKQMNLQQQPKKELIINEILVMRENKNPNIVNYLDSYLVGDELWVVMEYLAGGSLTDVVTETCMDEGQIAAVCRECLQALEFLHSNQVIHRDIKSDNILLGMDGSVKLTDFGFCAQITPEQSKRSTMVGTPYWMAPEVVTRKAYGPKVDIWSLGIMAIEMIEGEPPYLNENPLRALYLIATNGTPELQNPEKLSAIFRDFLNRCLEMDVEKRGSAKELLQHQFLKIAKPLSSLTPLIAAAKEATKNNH
Chain of Proto-oncogene tyrosine-protein kinase Src (Homo sapiens) (P12931 2-536 limits assumed): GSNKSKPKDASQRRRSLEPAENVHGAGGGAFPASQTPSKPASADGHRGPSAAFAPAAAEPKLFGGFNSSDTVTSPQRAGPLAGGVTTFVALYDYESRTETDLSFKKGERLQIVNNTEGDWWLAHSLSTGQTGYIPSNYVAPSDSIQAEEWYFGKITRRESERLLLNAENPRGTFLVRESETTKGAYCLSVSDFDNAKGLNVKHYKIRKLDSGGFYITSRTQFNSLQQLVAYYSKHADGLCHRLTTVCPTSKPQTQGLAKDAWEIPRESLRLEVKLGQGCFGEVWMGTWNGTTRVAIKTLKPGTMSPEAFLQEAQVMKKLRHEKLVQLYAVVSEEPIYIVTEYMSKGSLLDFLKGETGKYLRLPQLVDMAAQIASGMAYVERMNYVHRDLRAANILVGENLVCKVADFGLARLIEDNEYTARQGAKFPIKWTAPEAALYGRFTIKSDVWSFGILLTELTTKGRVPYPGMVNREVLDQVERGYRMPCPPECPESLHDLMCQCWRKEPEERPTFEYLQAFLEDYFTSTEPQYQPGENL
Chain of Insulin-like growth factor 1 receptor (Homo sapiens) (P08069 31-736 limits assumed): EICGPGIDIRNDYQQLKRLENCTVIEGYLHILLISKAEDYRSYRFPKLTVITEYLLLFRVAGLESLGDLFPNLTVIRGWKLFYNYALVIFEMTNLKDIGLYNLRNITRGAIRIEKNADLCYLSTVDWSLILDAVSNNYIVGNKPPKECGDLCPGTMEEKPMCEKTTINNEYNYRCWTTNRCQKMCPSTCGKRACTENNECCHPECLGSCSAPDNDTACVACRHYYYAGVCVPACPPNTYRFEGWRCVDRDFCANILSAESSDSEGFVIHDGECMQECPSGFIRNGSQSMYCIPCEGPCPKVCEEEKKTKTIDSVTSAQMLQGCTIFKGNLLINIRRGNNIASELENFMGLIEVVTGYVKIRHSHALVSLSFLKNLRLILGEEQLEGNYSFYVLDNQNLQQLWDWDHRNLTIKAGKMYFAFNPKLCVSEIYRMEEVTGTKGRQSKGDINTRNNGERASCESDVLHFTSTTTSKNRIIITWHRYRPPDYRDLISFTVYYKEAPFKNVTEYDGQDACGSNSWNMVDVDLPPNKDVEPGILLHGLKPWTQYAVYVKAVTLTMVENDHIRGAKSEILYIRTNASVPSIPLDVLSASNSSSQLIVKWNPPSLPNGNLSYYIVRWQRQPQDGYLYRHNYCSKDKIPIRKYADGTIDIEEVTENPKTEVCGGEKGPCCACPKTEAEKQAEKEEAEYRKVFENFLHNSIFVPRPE
Chain of Insulin-like growth factor 1 receptor (Homo sapiens) (P08069 741-1367 limits assumed): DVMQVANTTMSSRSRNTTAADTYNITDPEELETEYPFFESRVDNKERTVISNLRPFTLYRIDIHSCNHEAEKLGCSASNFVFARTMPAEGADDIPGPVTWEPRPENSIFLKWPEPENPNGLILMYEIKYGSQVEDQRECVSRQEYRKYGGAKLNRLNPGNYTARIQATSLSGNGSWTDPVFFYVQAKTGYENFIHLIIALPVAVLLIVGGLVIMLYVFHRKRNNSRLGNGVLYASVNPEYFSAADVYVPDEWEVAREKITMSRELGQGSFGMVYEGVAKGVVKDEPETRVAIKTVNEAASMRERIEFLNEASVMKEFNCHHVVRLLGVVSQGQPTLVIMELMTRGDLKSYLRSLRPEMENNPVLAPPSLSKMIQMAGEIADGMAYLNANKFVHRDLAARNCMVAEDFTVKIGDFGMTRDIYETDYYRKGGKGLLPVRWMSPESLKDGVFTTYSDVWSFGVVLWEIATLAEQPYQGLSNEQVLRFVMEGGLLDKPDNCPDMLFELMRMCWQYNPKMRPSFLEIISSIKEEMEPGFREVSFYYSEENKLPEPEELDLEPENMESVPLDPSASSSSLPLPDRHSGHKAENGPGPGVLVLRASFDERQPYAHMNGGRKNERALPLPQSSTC
Chain of Receptor-type tyrosine-protein kinase FLT3 (Homo sapiens) (P36888 whole entry): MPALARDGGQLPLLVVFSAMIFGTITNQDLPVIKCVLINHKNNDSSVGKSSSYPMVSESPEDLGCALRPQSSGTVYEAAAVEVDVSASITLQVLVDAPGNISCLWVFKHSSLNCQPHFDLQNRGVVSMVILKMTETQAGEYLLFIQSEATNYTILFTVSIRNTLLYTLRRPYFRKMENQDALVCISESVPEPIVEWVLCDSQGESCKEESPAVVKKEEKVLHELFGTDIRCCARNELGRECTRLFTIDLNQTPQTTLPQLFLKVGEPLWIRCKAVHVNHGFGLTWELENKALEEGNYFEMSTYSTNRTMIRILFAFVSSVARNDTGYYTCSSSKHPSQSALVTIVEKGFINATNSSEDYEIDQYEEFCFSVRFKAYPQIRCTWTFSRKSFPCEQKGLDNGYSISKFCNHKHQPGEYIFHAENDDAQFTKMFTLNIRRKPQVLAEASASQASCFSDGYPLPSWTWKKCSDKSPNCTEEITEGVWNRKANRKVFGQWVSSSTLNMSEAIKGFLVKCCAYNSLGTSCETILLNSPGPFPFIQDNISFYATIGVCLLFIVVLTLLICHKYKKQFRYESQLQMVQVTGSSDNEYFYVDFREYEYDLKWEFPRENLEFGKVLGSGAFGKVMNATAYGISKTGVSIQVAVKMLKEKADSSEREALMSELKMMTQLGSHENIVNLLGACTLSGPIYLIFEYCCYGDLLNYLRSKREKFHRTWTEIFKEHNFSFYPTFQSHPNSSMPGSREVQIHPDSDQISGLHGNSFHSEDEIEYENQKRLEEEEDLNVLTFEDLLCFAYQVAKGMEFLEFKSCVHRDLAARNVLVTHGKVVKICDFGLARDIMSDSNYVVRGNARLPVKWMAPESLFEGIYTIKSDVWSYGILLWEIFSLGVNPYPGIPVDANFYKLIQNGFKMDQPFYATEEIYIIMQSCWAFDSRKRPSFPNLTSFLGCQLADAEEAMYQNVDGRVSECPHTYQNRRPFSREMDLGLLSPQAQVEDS
Chain of Fibroblast growth factor receptor 1 (Homo sapiens) (P11362 22-822 limits assumed): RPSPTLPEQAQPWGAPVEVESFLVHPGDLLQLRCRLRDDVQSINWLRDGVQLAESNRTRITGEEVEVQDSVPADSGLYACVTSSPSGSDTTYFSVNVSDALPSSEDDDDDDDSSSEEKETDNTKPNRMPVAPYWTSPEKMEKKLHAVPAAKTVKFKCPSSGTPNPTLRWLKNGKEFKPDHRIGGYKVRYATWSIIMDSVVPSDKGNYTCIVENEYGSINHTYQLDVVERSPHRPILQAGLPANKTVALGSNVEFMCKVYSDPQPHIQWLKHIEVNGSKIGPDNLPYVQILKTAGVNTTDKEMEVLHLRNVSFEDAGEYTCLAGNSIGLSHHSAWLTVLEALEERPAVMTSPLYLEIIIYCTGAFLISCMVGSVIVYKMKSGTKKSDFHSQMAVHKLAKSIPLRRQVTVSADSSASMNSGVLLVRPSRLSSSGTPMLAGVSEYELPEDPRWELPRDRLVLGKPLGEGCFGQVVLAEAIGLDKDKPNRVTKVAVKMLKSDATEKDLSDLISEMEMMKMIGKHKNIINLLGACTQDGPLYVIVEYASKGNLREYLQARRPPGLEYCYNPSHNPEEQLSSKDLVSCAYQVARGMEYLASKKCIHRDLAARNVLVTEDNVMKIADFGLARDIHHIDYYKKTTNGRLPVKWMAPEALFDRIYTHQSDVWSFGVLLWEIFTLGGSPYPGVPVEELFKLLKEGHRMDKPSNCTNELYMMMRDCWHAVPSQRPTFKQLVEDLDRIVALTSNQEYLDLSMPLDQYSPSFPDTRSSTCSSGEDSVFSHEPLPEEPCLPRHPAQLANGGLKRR
Chain of RAC-alpha serine/threonine-protein kinase (P31749 whole entry): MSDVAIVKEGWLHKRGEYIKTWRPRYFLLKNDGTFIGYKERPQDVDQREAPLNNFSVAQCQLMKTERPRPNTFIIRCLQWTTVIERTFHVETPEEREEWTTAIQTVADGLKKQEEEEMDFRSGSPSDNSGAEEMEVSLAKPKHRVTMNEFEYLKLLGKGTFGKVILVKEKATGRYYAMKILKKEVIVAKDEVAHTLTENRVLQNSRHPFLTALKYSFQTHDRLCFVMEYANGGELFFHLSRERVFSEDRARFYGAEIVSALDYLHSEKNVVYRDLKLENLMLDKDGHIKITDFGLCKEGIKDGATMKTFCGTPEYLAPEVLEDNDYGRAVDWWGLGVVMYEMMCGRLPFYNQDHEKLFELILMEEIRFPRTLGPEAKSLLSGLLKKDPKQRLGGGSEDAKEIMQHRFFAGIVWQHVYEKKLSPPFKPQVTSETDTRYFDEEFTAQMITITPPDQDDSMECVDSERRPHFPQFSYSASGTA

Row | Compound | inhibition [1] | inhibition [2] | inhibition [3] | inhibition [4] | inhibition [5] | inhibition [6] | IC50 [7] | IC50 [8] | IC50 [9] | inhibition [10] | Activity [11] | growth inhibition (GI) [12] | Activity [13] | Activity [14] | inhibition [15] | inhibition [16] | Activity [17]
1 | CC(=O)OC[C@H]1O[C@@H](NC(=O)CCCn2[se]c3ccccc3c2=O)[C@H](OC(C)=O)[C@@H](OC(C)=O)[C@@H]1OC(C)=O | 0% | 0% | 0% | 0% | 0% | 0% | 800 nM | 920 nM | 740 nM | – | – | – | – | – | – | – | –
2 | O=c1c2ccccc2[se]n1-c1ccccc1 [EBSELEN] | 0% | 0% | 0% | 0% | 0% | 0% | – | – | – | inactive | inactive | inactive | Non-toxic | Non-toxic | inactive | inactive | –
3 | O=C(CCCn1[se]c2ccccc2c1=O)N[C@@H]1O[C@H](CO)[C@@H](O)[C@H](O)[C@H]1O | 0% | 0% | 0% | 0% | 0% | 0% | 880 nM | 960 nM | 730 nM | – | – | – | – | – | – | – | –
4 | CC(=O)OC[C@H]1O[C@@H](O[C@H]2[C@H](OC(C)=O)[C@@H](OC(C)=O)[C@H](n3[se]c4ccccc4c3=O)O[C@@H]2COC(C)=O)[C@H](OC(C)=O)[C@@H](OC(C)=O)[C@H]1OC(C)=O | 1% | 0% | 0% | 0% | 0% | 0% | – | – | – | – | – | Active | Non-toxic | Non-toxic | Active | – | Active
